Laboratory results published in ChEMBL document CHEMBL2029265, “2-(Pyrrolidin-1-yl)ethyl-3,4-dihydroisoquinolin-1(2H)-one derivatives as potent and selective histamine-3 receptor antagonists” (J Med Chem, 2012).

Columns and labels:
Cytochrome P450 3A4 [1] = target: T1, Cytochrome P450 3A4 (Homo sapiens, UniProt P08684); experiment: Inhibition of CYP3A4 in human liver microsomes up to 100 uM; format: ADME, Microsome
Procedure, shortened: (§1)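 Human liver microsomes were incubated with test article at varying concentrations up to 100 μM. Activities measured were CYP1A2, 2A6, 2B6, 2C8, 2C9, 2C19 and 2D6, plus CYP3A4 via midazolam 1′-hydroxylation and via testosterone 6β-hydroxylation.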

[2] = target: 5-hydroxytryptamine receptor 2B (Homo sapiens, UniProt P41595); experiment: Binding affinity to 5-HT2B receptor
5-hydroxytryptamine receptor 2B, sequence (P41595 whole entry): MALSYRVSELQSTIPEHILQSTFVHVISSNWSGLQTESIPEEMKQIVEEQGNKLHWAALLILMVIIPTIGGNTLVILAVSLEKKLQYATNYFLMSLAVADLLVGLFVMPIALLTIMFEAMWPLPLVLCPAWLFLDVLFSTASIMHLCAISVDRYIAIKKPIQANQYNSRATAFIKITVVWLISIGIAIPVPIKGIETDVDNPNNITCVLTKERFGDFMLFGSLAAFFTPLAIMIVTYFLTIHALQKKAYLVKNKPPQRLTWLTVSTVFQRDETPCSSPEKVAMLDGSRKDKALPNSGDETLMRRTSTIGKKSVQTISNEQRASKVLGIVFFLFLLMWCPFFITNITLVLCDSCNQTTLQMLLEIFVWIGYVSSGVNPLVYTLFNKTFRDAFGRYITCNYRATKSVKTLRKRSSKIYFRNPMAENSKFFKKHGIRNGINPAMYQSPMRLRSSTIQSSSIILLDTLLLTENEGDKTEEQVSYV

Cytochrome P450 2A6 = Cytochrome P450 2A6 (Homo sapiens, UniProt P11509); experiment: Inhibition of CYP2A6 in human liver microsomes up to 100 uM; format: ADME, Microsome; procedure, shortened: as §1
Histamine H3 receptor [3] = target: T2, Histamine H3 receptor (Homo sapiens, UniProt Q9Y5N1); experiment: Displacement of [3H]-(R)-alpha-methylhistamine from human H3 receptor expressed in HEK293T cells after 120 mins by scintillation counting; format: cell-based, HEK-293T
T2 sequence (Q9Y5N1 whole entry): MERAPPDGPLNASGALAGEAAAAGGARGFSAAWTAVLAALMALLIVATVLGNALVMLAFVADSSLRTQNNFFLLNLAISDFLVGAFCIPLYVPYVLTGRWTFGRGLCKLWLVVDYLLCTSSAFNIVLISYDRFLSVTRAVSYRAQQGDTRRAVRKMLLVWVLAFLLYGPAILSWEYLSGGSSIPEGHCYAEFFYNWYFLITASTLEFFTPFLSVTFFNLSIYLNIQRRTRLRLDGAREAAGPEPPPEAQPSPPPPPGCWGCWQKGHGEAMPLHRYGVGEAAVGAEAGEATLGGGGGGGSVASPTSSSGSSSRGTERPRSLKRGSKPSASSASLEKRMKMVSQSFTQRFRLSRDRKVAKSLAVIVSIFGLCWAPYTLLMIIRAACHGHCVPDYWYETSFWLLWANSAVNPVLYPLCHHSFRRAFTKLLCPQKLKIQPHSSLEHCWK

Cytochrome P450 2C19 = Cytochrome P450 2C19 (Homo sapiens, UniProt P33261); experiment: Inhibition of CYP2C19 in human liver microsomes up to 100 uM; format: ADME, Microsome; procedure, shortened: as §1
[4] = target: 5-hydroxytryptamine receptor 6 (Homo sapiens, UniProt P50406); experiment: Binding affinity to 5-HT6 receptor
5-hydroxytryptamine receptor 6, sequence (P50406 whole entry): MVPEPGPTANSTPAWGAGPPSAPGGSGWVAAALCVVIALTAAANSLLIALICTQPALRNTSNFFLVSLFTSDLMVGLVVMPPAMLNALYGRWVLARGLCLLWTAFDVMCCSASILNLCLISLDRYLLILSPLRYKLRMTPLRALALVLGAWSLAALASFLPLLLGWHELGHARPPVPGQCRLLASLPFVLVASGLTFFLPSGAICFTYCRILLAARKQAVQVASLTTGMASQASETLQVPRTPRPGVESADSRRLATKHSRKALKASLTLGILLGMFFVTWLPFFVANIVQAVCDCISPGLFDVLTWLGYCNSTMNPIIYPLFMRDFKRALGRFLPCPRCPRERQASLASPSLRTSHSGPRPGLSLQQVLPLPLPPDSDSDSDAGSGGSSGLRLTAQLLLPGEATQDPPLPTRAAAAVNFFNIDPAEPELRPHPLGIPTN

[5] = Apparent permeability from apical to basolateral side of human Caco2 cells; format: ADME, cell-based; details: Caco-2
Procedure, shortened: (§2)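 Permeability was measured across Caco-2 epithelial monolayers in both the apical→basolateral and basolateral→apical directions. Apparent permeability is reported in 10−6 cm/s, and a directional ratio (B→A over A→B) was derived.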

[6] = target: T3, 5-hydroxytryptamine receptor 1A (Homo sapiens, UniProt P08908); experiment: Binding affinity to 5-HT1A receptor
T3 sequence (P08908 whole entry): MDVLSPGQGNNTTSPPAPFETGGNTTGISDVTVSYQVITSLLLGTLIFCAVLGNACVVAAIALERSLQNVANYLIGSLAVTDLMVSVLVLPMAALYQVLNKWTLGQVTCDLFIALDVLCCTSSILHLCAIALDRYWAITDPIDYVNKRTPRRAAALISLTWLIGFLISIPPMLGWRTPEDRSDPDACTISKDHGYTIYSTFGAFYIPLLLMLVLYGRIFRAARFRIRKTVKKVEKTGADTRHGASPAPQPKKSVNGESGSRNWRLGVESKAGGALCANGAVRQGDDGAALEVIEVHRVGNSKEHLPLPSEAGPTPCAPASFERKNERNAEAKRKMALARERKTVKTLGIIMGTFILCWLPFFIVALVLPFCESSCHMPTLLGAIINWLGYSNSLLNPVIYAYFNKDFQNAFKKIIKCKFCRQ

Liver microsomes [7] = experiment: Metabolic stability in human liver microsomes assessed as GSH adduct formation at 1 uM after 30 mins in presence of NADPH and UDPGA; format: ADME, Microsome; details: 0.5 h
Procedure, shortened: (§3)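 Incubations used liver microsomes with NADPH + UDPGA. Glutathione adduct formation was monitored.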

[8] = Half life in Sprague-Dawley rat liver microsomes at 1 uM after 30 mins in presence of NADPH and UDPGA; format: ADME, Microsome
Procedure, shortened: (§4)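 Liver microsomes from rat, dog, monkey and human were incubated with phase I + II cofactors (NADPH + UDPGA). Half-life was measured in minutes.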

[9] = target: Sodium-dependent dopamine transporter (Homo sapiens, UniProt Q01959); experiment: Binding affinity to DAT
Sodium-dependent dopamine transporter, sequence (Q01959 whole entry): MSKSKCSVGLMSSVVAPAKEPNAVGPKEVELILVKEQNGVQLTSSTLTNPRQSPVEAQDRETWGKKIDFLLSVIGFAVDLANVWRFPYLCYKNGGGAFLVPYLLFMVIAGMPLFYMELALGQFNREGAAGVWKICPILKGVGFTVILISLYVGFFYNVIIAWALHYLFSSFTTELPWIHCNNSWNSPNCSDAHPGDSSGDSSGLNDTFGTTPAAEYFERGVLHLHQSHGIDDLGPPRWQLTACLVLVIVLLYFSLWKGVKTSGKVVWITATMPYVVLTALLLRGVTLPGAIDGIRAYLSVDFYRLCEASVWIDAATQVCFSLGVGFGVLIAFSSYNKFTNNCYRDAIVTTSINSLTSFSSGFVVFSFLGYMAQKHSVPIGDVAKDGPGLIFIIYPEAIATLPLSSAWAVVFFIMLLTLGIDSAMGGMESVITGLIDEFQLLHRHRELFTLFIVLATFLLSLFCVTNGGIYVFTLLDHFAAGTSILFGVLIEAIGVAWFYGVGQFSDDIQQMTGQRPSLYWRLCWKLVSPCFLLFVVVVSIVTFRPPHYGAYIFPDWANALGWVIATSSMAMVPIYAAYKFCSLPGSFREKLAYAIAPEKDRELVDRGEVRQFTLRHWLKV

Cytochrome P450 2D6 = Cytochrome P450 2D6 (Homo sapiens, UniProt P10635); experiment: Inhibition of CYP2D6 in human liver microsomes up to 100 uM; format: ADME, Microsome; procedure, shortened: as §1
[10] = Half life in human liver microsomes at 1 uM after 30 mins in presence of NADPH and UDPGA; format: ADME, Microsome; procedure, shortened: as §4
Cytochrome P450 2B6 = Cytochrome P450 2B6 (Homo sapiens, UniProt P20813); experiment: Inhibition of CYP2B6 in human liver microsomes up to 100 uM; format: ADME, Microsome; procedure, shortened: as §1
Cytochrome P450 2B6, sequence (P20813 whole entry): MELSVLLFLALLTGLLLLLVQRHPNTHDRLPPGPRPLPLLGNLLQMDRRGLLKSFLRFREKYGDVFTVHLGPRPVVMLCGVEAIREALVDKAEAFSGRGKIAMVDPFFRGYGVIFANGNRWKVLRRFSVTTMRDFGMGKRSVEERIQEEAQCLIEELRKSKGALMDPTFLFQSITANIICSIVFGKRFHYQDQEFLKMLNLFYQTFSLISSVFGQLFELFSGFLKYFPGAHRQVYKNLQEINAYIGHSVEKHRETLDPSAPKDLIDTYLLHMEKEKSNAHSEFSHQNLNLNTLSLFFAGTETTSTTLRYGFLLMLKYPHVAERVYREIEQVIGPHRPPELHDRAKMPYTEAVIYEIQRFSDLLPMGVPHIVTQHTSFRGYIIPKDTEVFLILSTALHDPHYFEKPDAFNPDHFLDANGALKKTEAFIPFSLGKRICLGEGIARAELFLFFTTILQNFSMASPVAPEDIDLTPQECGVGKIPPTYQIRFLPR

Liver = experiment: Metabolic stability in beagle dog liver microsomes assessed as GSH adduct formation at 1 uM after 30 mins in presence of NADPH and UDPGA; format: ADME, Canis lupus familiaris, Microsome; details: 0.5 h; procedure, shortened: as §3
[11] = Metabolic stability in cynomolgus monkey liver microsomes assessed as GSH adduct formation at 1 uM after 30 mins in presence of NADPH and UDPGA; format: ADME, Macaca fascicularis, Microsome; details: 0.5 h; procedure, shortened: as §3
[12] = Fraction unbound in rat plasma; format: ADME, cell-free
Procedure, shortened: (§5)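 Free fraction in human and rat plasma was determined by ultrafiltration.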

Liver microsomes [13] = experiment: Metabolic stability in Sprague-Dawley rat liver microsomes assessed as GSH adduct formation at 1 uM after 30 mins in presence of NADPH and UDPGA; format: ADME, Microsome; details: 0.5 h; procedure, shortened: as §3
[14] = target: T4, Alpha-2A adrenergic receptor (Homo sapiens, UniProt P08913); experiment: Binding affinity to alpha-2A receptor
T4 sequence (P08913 whole entry): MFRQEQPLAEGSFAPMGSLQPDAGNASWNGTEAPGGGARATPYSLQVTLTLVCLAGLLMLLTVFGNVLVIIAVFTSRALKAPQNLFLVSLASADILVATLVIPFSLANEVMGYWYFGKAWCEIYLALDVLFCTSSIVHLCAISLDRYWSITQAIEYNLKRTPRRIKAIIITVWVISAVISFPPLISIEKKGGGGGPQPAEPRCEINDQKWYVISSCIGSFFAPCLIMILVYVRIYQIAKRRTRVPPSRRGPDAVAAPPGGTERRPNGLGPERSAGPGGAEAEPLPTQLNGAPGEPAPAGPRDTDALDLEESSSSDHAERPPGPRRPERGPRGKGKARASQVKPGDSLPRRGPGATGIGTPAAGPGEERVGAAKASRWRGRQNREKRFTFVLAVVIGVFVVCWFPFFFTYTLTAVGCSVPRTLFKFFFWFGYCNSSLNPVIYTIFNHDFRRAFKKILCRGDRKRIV

[15] = Fraction unbound in human plasma; format: ADME, cell-free; procedure, shortened: as §5
[16] = target: Sodium-dependent serotonin transporter (Homo sapiens, UniProt P31645); experiment: Binding affinity to 5-HT transporter
Sodium-dependent serotonin transporter, sequence (P31645 whole entry): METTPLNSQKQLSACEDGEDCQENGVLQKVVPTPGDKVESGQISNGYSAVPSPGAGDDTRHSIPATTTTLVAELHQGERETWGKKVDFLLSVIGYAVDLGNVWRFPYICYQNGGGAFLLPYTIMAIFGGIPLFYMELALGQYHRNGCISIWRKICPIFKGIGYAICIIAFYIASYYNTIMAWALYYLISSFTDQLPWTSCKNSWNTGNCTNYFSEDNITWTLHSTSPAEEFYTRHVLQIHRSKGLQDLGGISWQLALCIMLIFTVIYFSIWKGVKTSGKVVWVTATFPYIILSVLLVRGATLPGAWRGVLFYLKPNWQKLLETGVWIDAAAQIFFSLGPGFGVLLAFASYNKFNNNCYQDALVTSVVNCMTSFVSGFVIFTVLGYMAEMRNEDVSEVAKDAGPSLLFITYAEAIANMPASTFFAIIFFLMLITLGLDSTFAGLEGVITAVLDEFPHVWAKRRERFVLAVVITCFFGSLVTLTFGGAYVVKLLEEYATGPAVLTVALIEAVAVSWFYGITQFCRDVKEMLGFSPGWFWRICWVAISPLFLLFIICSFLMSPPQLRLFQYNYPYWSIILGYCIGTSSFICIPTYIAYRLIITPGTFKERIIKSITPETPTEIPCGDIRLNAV

Albumin = Albumin (Homo sapiens, UniProt P02768); experiment: Binding affinity to human serum albumin; format: ADME; details: isolated protein
Procedure, shortened: (§6)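 Binding to human serum albumin and to α1-acid glycoprotein was assessed by Biacore analysis.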

D(2) dopamine receptor = D(2) dopamine receptor (Homo sapiens, UniProt P14416); experiment: Binding affinity to D2 receptor
D(2) dopamine receptor, sequence (P14416 whole entry): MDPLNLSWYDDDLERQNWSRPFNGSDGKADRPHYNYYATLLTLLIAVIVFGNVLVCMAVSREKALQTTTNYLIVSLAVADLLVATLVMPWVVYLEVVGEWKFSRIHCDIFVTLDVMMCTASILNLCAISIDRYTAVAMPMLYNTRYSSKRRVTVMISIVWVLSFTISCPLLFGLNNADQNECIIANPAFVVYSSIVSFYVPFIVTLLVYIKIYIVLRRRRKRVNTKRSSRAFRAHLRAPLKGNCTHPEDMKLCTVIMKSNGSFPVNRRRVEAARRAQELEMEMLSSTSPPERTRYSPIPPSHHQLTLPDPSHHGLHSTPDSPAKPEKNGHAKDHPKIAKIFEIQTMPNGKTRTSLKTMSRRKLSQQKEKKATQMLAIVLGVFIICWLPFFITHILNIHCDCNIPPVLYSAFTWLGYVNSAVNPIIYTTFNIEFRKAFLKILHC

Plasma = experiment: AUC (0 to infinity) in rat plasma at 10 mg/kg, po; format: ADME, organism-based; parameters: time infinity, dose 10 mg/kg, route oral; details: in vivo
[17] = Binding affinity to human alpha1-acid glycoprotein; format: ADME; procedure, shortened: as §6
Brain = experiment: AUC (0 to infinity) in rat brain at 10 mg/kg, po; format: ADME, organism-based; parameters: dose 10 mg/kg, route oral, time infinity; details: in vivo
Procedure, shortened: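 Rats were dosed orally at 10 mg/kg. AUC0→∞ was determined in both brain and plasma, and the brain/plasma ratio was calculated from the two AUCs.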

[18] = Half life in cynomolgus monkey liver microsomes at 1 uM after 30 mins in presence of NADPH and UDPGA; format: ADME, Macaca fascicularis, Microsome; procedure, shortened: as §4
Histamine H3 receptor [19] = target: T2, Histamine H3 receptor; experiment: Inverse agonist activity at human H3 receptor expressed in HEK293T cells assessed as inhibition of {35S]GTPgamma binding; format: cell-based, HEK-293T
Procedure, shortened: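 Basal [35S]GTPγS binding was measured in membranes from HEK cells expressing human H3 receptor, across a range of concentrations. EC50 and maximal inhibition relative to basal binding were derived.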

Histamine H1 receptor = Histamine H1 receptor (Homo sapiens, UniProt P35367); experiment: Binding affinity to H1 receptor
Histamine H1 receptor, sequence (P35367 whole entry): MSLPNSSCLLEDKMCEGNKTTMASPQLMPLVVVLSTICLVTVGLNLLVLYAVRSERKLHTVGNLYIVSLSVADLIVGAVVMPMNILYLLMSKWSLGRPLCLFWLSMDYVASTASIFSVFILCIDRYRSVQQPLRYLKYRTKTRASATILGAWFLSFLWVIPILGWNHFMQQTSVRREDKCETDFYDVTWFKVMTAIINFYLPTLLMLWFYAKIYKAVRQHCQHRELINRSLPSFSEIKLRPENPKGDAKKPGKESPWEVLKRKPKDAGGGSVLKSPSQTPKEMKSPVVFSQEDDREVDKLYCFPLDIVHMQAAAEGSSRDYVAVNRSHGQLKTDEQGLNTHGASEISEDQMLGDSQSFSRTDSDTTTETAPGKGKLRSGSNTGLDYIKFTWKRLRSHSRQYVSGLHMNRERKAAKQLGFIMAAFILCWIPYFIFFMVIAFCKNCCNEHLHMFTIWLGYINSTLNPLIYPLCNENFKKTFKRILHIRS

Cytochrome P450 2C8 = Cytochrome P450 2C8 (Homo sapiens, UniProt P10632); experiment: Inhibition of CYP2C8 in human liver microsomes up to 100 uM; format: ADME, Microsome; procedure, shortened: as §1
Cytochrome P450 3A4 [20] = target: T1, Cytochrome P450 3A4; experiment: Inhibition of CYP3A4-mediated midazolam-1'-hydroxylation activity in human liver microsomes at 100 uM; format: ADME, Microsome; procedure, shortened: as §1
[21] = Ratio of Brain AUC (0 to infinity) to plasma AUC (0 to infinity) in rat at 10 mg/kg, po; format: ADME, organism-based; parameters: dose 10 mg/kg, route oral; details: read-out: BPR
Procedure, shortened: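 Rats dosed orally at 10 mg/kg; brain and plasma AUC0→∞ measured, ratio taken as brain/plasma. Oral vehicle 2% Tween/0.5% methyl cellulose in water.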

[22] = Half life in beagle dog liver microsomes at 1 uM after 30 mins in presence of NADPH and UDPGA; format: ADME, Canis lupus familiaris, Microsome; procedure, shortened: as §4
Cytochrome P450 2C9 = Cytochrome P450 2C9 (Homo sapiens, UniProt P11712); experiment: Inhibition of CYP2C9 in human liver microsomes up to 100 uM; format: ADME, Microsome; procedure, shortened: as §1
Histamine H2 receptor = Histamine H2 receptor (Homo sapiens, UniProt P25021); experiment: Binding affinity to H2 receptor
Histamine H2 receptor, sequence (P25021 whole entry): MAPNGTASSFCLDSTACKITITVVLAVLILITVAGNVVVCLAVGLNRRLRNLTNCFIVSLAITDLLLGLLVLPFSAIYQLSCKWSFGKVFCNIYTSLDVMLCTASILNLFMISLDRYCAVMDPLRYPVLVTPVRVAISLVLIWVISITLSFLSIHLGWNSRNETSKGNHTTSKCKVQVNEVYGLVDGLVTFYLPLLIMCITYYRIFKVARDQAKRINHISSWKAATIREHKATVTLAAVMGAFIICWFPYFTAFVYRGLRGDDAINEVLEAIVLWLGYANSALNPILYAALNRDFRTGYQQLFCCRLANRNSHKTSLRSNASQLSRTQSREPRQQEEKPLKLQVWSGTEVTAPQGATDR

Cytochrome P450 1A2 = Cytochrome P450 1A2 (Homo sapiens, UniProt P05177); experiment: Inhibition of CYP1A2 in human liver microsomes up to 100 uM; format: ADME, Microsome; procedure, shortened: as §1
[23] = Apparent permeability from basolateral to apical side of human Caco2 cells; format: ADME, cell-based; details: Caco-2; procedure, shortened: as §2
Cytochrome P450 3A4 [24] = target: T1, Cytochrome P450 3A4; experiment: Inhibition of CYP3A4-mediated testosterone-6beta-hydroxylation activity in human liver microsomes at 100 uM; format: ADME, Microsome; procedure, shortened: as §1
[25] = target: Voltage-gated inwardly rectifying potassium channel KCNH2 (Homo sapiens, UniProt Q12809); experiment: Inhibition of human ERG by IonWorks assay

T1 sequence (P08684 whole entry): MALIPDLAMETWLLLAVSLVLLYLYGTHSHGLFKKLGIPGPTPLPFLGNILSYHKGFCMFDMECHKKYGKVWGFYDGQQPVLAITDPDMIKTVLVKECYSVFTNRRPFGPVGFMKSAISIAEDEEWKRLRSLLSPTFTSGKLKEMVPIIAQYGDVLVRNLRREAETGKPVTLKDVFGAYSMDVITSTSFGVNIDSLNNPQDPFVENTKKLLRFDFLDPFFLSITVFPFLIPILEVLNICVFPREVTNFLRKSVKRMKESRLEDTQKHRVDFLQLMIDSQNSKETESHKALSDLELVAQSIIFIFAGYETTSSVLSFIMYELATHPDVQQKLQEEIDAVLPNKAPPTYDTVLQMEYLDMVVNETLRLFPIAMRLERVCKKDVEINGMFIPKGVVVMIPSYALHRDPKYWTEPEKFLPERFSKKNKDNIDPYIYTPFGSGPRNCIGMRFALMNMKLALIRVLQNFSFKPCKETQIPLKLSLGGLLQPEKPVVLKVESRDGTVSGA

CN(C)C(=O)c1ccc(-c2ccc3c(c2)CCN(CCN2CCCC2)C3=O)cc1
inhibition (INH) (Cytochrome P450 3A4 [1]): Not Active | Ki [2]: > 10 µM | inhibition (INH) (Cytochrome P450 2A6): Not Active | Ki (Histamine H3 receptor [3]): 0.0009 µM | inhibition (INH) (Cytochrome P450 2C19): Not Active | Ki [4]: > 10 µM | Papp A→B [5]: 12.1 ×10⁻⁶ cm/s | Ki [6]: 8.67 µM | Stability (Liver microsomes [7]): Stable | half-life at 1 µM [8]: 26 min | Ki [9]: > 10 µM | inhibition (INH) (Cytochrome P450 2D6): Not Active | half-life at 1 µM [10]: 69 min | inhibition (INH) (Cytochrome P450 2B6): Not Active | Stability (Liver): Stable | Stability [11]: Stable | fraction unbound [12]: 0.5 | Stability (Liver microsomes [13]): Stable | Ki [14]: > 3 µM | fraction unbound [15]: 0.59 | Ki [16]: > 3 µM | Activity (Albumin): Toxic | Ki (D(2) dopamine receptor): > 10 µM | AUC (Plasma): 2369 ng·h/g | Activity [17]: Toxic | AUC (Brain): 642 ng·h/g | half-life at 1 µM [18]: > 60 min | EC50 (Histamine H3 receptor [19]): 0.0107 µM | Ki (Histamine H1 receptor): > 10 µM | inhibition (INH) (Cytochrome P450 2C8): Not Active | inhibition (INH) (Cytochrome P450 3A4 [20]): Not Active | Kp [21]: 0.27 | half-life at 1 µM [22]: 47 min | inhibition (INH) (Cytochrome P450 2C9): Not Active | Ki (Histamine H2 receptor): > 55 µM | inhibition (INH) (Cytochrome P450 1A2): Not Active | Papp B→A [23]: 31.1 ×10⁻⁶ cm/s | inhibition (INH) (Cytochrome P450 3A4 [24]): Not Active

O=C(NC1CCCC1)c1ccc(-c2ccc3c(c2)CCN(CCN2CCCC2)C3=O)cc1
Ki [2]: > 10 µM | IC50 [25]: 8.2 µM | Ki (Histamine H3 receptor [3]): 0.0019 µM | Ki [4]: > 10 µM | Ki [6]: 8.72 µM | Ki [9]: > 10 µM | Ki [14]: > 3 µM | Ki [16]: 0.17 µM | Ki (D(2) dopamine receptor): > 10 µM | Ki (Histamine H1 receptor): 9.62 µM | Ki (Histamine H2 receptor): > 10 µM

C[C@@H]1CCCN1C(=O)c1ccc(-c2ccc3c(c2)CCN(CCN2CCCC2)C3=O)cc1
Ki [2]: > 10 µM | IC50 [25]: 10.5 µM | Ki (Histamine H3 receptor [3]): 0.0017 µM | Ki [4]: > 10 µM | Ki [6]: 9.72 µM | Ki [9]: > 10 µM | Ki [14]: > 3 µM | Ki [16]: 0.32 µM | Ki (D(2) dopamine receptor): > 10 µM | Ki (Histamine H1 receptor): > 10 µM | Ki (Histamine H2 receptor): > 10 µM

C[C@@H]1CCCN1CCN1CCc2cc(-c3ccc(C(=O)N4CCCC4)cc3)ccc2C1=O
Ki [2]: > 10 µM | Ki (Histamine H3 receptor [3]): 0.0002 µM | Ki [4]: > 10 µM | Ki [6]: 12.2 µM | Ki [9]: > 10 µM | Ki [14]: > 3 µM | Ki [16]: 0.81 µM | Ki (D(2) dopamine receptor): > 10 µM | Ki (Histamine H1 receptor): 8.75 µM | Ki (Histamine H2 receptor): > 10 µM
